Series [1] deals with 20S proteasome (Homo sapiens, UniProt P20618+P28074). Nature of the series: 20S proteasome chymotrypsin-like activity. As to conditions: 1.2 nM 20S proteasome, Suc-LLVY-AMC. It is filed as biochemical. In outline: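 Kit-supplied 20S proteasome (1.2 nM final) was preincubated with test compound (eight-point, 3-fold serial dilutions) in kit reaction buffer at 37 °C for 10 min. Then 50 μM Suc-LLVY-AMC was added, followed by 1 h at 37 °C. AMC fluorescence was read at ex 380/em 440 nm. IC50 was taken from a semi-log plot of relative fluorescence versus concentration.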

Series [2] has as its system Ub^G76VGFP in HEK293 cells. Description: Ub^G76VGFP reporter level, Western blot. It is filed as cell-based. To be noted: anti-GFP Western blot.
For series [3], the target named is N-ethylmaleimide sensitive factor (NSF) (Cricetulus griseus, UniProt P18708). Nature of the series: NSF ATPase assay. The series is classed as biochemical, Chinese hamster (Cricetulus griseus). In outline: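 Chinese hamster NSF was expressed in E. coli Rosetta 2(DE3), purified by Talon then Superdex 200, and used at 200 nM in 50 mM Tris pH 7.4, 150 mM KCl, 10 mM MgCl2, 1 mM DTT. Compound (0.0004–100 μM in DMSO) was preincubated 10 min at 21 °C, then 100 μM ATP was added. IC50 was fitted from % inhibition on a semi-log plot.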

In series [4] the target is wt p97 (Homo sapiens, UniProt P55072). Nature of the series: p97 ATPase assay. The series is classed as biochemical. In outline: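 Test compound in DMSO (0.0004–100 μM) preincubated 10 min at 21 °C, then 100 μM ATP added at 21 °C. IC50 fitted from % inhibition versus log concentration. Screen: 100 μM pure compounds, EDTA positive control.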
Series [5] addresses p97–Cys0 (Homo sapiens, UniProt P55072, C105V/C174V/C184V/C209A/C415V/C522A/C535V/C572V/C691V/C695V/C69V/C77V). Nature of the series: ATPase assay, cysteine-less p97 variant. It is filed as biochemical. In short, it runs like this:
(§1)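 His-tagged p97 variants were expressed from pET14b in E. coli BL21(DE3) and purified on Talon resin; C522A and C209A were also run on Superose 6. Enzyme (100 nM) was in 50 mM Tris pH 7.4, 150 mM KCl, 10 mM MgCl2, 1 mM DTT. Compound (0.0004–100 μM, 12 points, DMSO) was preincubated 10 min at 21 °C. 100 μM ATP was added at 21 °C. IC50 came from % inhibition versus log concentration.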

The test system of series [6] is total ubiquitylated proteins in HEK293 cells. Description: Total ubiquitylation, Western blot. As to conditions: anti-ubiquitin antibody. It is filed as cell-based. In short, it runs like this:
(§2)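 HEK293 cells were treated with compound in DMEM/10% FBS for 24 h and lysed in SDS sample buffer with sonication. Lysates were run on 4–20% gradient SDS-PAGE and transferred to nitrocellulose, blocked 1 h in 5% milk, then probed with 1:1000 anti-ubiquitin, anti-XBP1s (spliced […] band) or anti-LC3 I/II (LC3-II lowest band). Secondaries were used at 1:3000 with chemiluminescent detection; lamin A or GAPDH served as loading controls.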
On the technique in general: In western blotting, separated proteins are transferred to a membrane and probed.

The target of series [7] is wild-type p97 (wt-p97) (Homo sapiens, UniProt P55072). Description: Analysis of covalent reactivity: p97 ATPase activity after dialysis. It is filed as biochemical. To be noted: 1 μM compound, 1 μM p97, 2 mM ATP. In outline:
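His-tagged wild-type p97 (pET14b, E. coli BL21(DE3), Talon-purified; 1 μM) was incubated with 1 μM compound in Tris/KCl/MgCl2/DTT buffer pH 7.4 at 4 °C 12 h, 21 °C 6 h or 37 °C 2 h; 1% DMSO served as control. The mixture was dialysed against buffer exchanged three times at 2-h intervals.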

Series [8] relates to XBP1s in HEK293 cells. Description: Unfolded protein response: XBP1 splicing, Western blot. It is filed as cell-based. As to conditions: anti-XBP1 Western blot. In outline:
as §2

Series [9] relates to actin (phalloidin), vimentin, and annexin II. Nature of the series: Immunofluorescence of structural proteins. It is filed as cell-based. As to conditions: HEK293 cells, 4 h, concentrations used in the cellular studies.
Series [10] has as its target p97–C522A (Homo sapiens, UniProt P55072, C522A). Nature of the series: ATPase assay, p97 C522A variant. It is filed as biochemical. In short, it runs like this: as §1
Series [11] deals with GroEL (Escherichia coli, UniProt P0A6F5). Nature of the series: biochemical. Also on record: species or system E. coli.
In series [12] the target is p97–C209A (Homo sapiens, UniProt P55072, C209A). Description: ATPase assay, p97 C209A variant. It is filed as biochemical. In short, it runs like this:
as §1

In series [13] the target is ClpX (Escherichia coli, UniProt P0A6H1). Nature of the series: ClpX ATPase assay. The series is classed as biochemical, bacterial.
A short description of series [14]: in vitro. As to conditions: human.
Series [15] can be described thus: in vitro. As to conditions: human. The source holds these as a separate data set.
Series [16] in a line: in vitro. To be noted: human. The source holds these as a separate data set.
Series [17] can be described thus: in vitro. As to conditions: human. This is another data set of the same source.
The nature of series [18]: in vitro. To be noted: human. The source holds these as a separate data set.
A short description of series [19]: in vitro. As to conditions: human. This is another data set of the same source.

For orientation: IC50 means the concentration at which inhibition is half-maximal. A lower IC50 goes with greater potency.

SMILES strings stand for the structures.

Sequence of wt p97 (P55072 whole entry): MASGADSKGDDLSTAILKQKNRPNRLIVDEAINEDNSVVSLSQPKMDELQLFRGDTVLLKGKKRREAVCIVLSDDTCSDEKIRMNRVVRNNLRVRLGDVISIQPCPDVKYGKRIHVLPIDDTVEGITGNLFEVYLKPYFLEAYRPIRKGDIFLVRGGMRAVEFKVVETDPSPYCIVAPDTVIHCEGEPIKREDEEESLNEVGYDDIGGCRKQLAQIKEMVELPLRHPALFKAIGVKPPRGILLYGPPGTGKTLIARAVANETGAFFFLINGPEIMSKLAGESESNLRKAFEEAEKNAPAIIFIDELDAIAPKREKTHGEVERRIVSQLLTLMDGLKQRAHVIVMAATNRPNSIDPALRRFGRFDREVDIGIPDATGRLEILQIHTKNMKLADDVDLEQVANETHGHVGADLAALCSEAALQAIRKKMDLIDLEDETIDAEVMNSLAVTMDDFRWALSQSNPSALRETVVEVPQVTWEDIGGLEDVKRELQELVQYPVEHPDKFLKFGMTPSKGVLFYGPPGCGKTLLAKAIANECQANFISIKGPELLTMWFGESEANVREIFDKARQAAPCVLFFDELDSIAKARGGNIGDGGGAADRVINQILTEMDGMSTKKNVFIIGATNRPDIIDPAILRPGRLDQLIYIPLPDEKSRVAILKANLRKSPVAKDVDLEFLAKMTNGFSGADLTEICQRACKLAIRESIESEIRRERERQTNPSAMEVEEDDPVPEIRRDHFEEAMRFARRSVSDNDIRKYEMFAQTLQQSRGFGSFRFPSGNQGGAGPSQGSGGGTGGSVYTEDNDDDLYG
Sequence of p97–C522A (P55072 whole entry C522A): as the sequence (P55072 whole entry) above, with C522A counted along it
Sequence of N-ethylmaleimide sensitive factor (NSF) (P18708 whole entry): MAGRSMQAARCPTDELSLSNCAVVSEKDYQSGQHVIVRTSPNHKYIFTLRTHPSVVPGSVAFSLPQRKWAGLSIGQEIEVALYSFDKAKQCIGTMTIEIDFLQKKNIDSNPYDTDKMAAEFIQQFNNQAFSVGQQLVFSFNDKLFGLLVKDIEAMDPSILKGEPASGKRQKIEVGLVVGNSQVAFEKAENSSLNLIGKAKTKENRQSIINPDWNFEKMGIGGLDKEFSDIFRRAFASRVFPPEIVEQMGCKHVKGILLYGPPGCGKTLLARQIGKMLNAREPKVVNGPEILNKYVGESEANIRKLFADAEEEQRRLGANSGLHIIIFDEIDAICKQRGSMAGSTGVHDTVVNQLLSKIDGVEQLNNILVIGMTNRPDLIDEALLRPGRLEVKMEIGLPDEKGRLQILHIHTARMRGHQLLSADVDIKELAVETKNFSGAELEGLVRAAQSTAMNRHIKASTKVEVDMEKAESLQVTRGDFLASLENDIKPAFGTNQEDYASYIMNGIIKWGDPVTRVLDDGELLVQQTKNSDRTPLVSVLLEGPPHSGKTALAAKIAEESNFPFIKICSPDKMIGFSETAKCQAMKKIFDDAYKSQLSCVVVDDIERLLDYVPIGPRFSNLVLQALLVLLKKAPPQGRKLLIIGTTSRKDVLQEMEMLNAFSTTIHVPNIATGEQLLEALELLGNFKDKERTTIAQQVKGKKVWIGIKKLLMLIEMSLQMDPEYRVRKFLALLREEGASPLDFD
Sequence of p97–Cys0 (P55072 whole entry C69V/C77V/C105V/C174V/C184V/C209A/C415V/C522A/C535V/C572V/C691V/C695V): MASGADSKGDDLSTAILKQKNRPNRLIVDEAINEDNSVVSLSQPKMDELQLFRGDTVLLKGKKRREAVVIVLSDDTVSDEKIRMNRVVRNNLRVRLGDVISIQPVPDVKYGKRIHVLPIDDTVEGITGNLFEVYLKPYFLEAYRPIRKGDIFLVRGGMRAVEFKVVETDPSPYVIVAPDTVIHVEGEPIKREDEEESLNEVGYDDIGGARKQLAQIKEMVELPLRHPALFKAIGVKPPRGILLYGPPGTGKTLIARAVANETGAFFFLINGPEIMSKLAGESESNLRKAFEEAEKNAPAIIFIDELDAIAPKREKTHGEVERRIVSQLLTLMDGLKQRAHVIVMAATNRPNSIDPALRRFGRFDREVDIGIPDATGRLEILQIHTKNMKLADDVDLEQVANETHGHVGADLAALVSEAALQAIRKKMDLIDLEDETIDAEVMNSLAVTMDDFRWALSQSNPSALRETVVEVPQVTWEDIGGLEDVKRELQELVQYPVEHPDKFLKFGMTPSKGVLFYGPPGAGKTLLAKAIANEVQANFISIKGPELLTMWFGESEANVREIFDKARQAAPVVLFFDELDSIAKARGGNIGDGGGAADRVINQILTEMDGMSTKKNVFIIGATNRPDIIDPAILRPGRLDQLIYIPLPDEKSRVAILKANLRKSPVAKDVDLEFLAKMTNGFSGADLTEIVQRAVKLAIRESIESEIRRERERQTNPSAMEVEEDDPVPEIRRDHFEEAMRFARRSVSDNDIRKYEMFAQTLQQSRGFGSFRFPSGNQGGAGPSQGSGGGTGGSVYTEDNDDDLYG
Sequence of GroEL (P0A6F5 2-548): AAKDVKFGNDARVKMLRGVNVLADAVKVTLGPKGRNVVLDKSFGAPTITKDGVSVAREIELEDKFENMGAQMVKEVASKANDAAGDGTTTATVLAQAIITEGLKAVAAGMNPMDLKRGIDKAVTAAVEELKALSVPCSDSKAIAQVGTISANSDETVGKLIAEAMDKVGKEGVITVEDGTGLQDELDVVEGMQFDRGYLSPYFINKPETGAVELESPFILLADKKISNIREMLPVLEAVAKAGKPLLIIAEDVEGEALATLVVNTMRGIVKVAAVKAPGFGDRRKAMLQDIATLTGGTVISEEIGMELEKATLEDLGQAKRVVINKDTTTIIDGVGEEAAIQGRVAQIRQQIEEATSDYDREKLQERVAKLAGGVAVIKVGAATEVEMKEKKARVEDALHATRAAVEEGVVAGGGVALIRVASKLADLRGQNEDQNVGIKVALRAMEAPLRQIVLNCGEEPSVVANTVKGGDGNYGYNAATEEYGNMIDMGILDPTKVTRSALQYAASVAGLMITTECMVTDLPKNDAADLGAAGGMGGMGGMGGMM
Sequence of ClpX (P0A6H1 whole entry): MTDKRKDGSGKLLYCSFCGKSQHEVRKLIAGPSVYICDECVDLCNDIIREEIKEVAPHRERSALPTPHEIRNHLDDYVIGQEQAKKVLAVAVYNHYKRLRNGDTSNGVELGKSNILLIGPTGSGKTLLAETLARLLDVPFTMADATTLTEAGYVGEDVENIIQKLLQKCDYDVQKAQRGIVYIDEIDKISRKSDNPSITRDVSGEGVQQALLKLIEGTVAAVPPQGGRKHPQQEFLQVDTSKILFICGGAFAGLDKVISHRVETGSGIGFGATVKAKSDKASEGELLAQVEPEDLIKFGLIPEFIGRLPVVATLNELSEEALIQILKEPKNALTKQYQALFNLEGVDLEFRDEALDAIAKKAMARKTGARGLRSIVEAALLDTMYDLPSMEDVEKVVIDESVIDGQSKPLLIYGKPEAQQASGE
Sequence of p97–C209A (P55072 whole entry C209A): as the sequence (P55072 whole entry) above, with C209A counted along it
Sequence of wild-type p97 (wt-p97) (P55072 whole entry): as the sequence (P55072 whole entry) above

For the compound `CC1=C(CO)C(=O)O[C@@H]([C@@H](C)[C@H]2CC[C@H]3[C@@H]4C[C@H]5O[C@]56[C@@H](O)C=CC(=O)[C@]6(C)[C@H]4CC[C@]23C)C1` [Compound 1, withaferin A], the “inhibition of the 20S proteasome” value in series [1] is given as “inhibit”. The “level of Ub^G76VGFP reporter” value in series [2] was “dose-dependent, higher levels of reporter”. Besides, the 50% inhibitory concentration (IC50) in series [3] is above 200 µM; in series [4] it was 44 ± 0.21 µM; in series [5] it was above 200 µM; in series [10], above 200 µM; in series [11], above 200 µM; in [12] it was 24.9 ± 1.91 µM. The half-inhibitory concentration (IC50) in series [13] is above 200 µM. The “inhibition of p97 in initial screen” value in series [4] (100 μM for pure compounds, 384-well plate) is “moderate inhibition”. Moreover, in series [4] (varied ATP concentration), the “effect of ATP concentration on the IC50 value” is on record as “distinct shift in the IC50 value”. The total ubiquitylation result in series [6] is recorded as “increased”. Also, in series [7], the “inhibition of p97 ATPase remaining after extensive dialysis” value was “slight inhibition remained”. In addition, the “increase in XBP1s” value in series [8] is reported as “did show an increase”. The “effects on structural proteins” value in series [9] was “did not see effects”.
On to `CC1=C(CO)C(=O)O[C@@H]([C@@H](C)[C@H]2CC[C@H]3[C@@H]4C[C@H]5O[C@]56[C@@H](O)[C@@H](O)CC(=O)[C@]6(C)[C@H]4CC[C@]23C)C1` [Compound 14, viscosalactone B], for which the concentration for half-maximal inhibition (IC50) at 48 h in [14], in series [15], in series [16], in series [17], in [18] and in [19] was above 100 µM throughout. Moreover, the IC50 in series [3], in series [4], in series [5], in series [10], in [11] and in series [12] was above 200 µM throughout. The IC50 in [13] was above 200 µM.

For the origin of these results see paper PMC4593394 (ACS chemical biology, 2015).
